In ChEMBL document CHEMBL3868589, “Purification, Conformational Analysis, and Properties of a Family of Tigerinin Peptides from Skin Secretions of the Crowned Bullfrog Hoplobatrachus occipitalis” (J Nat Prod, 2016):
Active and inactive are the calls of the source. No cut-off for these calls is given here. Where a SMILES comes first, the peptide text is derived from it.

Assays:
Mus musculus [1] = species: Mus musculus; test: Cytotoxicity in mouse GLUTag cells assessed as effect on plasma membrane integrity through LDH release up to 1 uM after 20 mins in presence of glucose by nonradioactive CytoTox96 assay; type: toxicity, cell-based
Method in brief: (§1)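 BRIN-BD11 and GLUTag cells exposed to peptides (1 nM to 1 μM; n = 3) for 20 min at 37 °C in KRB buffer with 5.6 mM glucose. Membrane integrity judged by LDH in supernatant, measured with CytoTox96 nonradioactive kit.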

BRIN-BD11 [2] = test: Inhibition of Katp in rat BRIN-BD11 cells assessed as insulin release at 1 uM after 20 mins in presence of 5.6 mM glucose by radioimmunoassay relative to basal level; type: cell-based; design: scale not given: the % may be the effect or the level left
Method in brief: (§2)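 BRIN-BD11 clonal β-cells attached overnight at 37 °C, then 20 min at 37 °C in KRB buffer with 5.6 mM glucose, peptides up to 1 μM. Insulin in supernatant by radioimmunoassay, expressed per 10^6 cells per 20 min. Parallel controls: 10 mM alanine, 1 μM GLP-1, 30 mM KCl.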

Rattus norvegicus = species: Rattus norvegicus; test: Cytotoxicity in rat BRIN-BD11 cells assessed as effect on plasma membrane integrity through LDH release up to 1 uM after 20 mins in presence of glucose by nonradioactive CytoTox96 assay; type: toxicity, cell-based; conditions: brin-bd11, 20 min; method in brief: as §1
[3] = Induction of GLP1 release in mouse GLUTag cells at 1 uM after 2 hrs in presence of 2 mM glucose by ELISA relative to basal level
BRIN-BD11 [4] = test: Inhibition of Katp in rat BRIN-BD11 cells assessed as minimum concentration required to produce increase in rate of insulin release over the basal rate after 20 mins in presence of 5.6 mM glucose by radioimmunoassay; type: cell-based; method in brief: as §2
Mus musculus [5] = species: Mus musculus; test: Toxicity in NIH Swiss mouse erythrocytes assessed as hemolytic activity up to 500 uM incubated for 60 mins; conditions: erythrocyte, 1 h
Method in brief: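 Washed erythrocytes (2 × 10^7 cells) from male NIH Swiss mice incubated 60 min at 37 °C with peptides at 31−500 μM. LC50 taken as mean concentration giving 50% hemolysis across three independent incubations.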

[6] = Induction of GLP1 release in mouse GLUTag cells assessed as minimum concentration required to produce increase in rate of GPL1 release over the basal rate after 2 hrs in presence of 2 mM glucose by ELISA
BRIN-BD11 [7] = test: Inhibition of Katp in rat BRIN-BD11 cells assessed as minimum concentration required to produce 83% increase in rate of insulin release over the basal rate after 20 mins in presence of 5.6 mM glucose by radioimmunoassay; type: cell-based; method in brief: as §2
Mus musculus [8] = species: Mus musculus; test: Antiinflammatory activity in C57BL/6 mouse unstimulated peritoneal cells assessed as reduction of IFN-gamma at 1 ug/ml after 24 hrs by ELISA; type: functional
Method in brief: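 Peritoneal cells lavaged with 5 mL cold PBS from unstimulated adult C57BL/6 mice (mixed macrophages, B-, T-, NK cells), resuspended in RPMI 1640 + 10% FBS, 2 × 10^5 cells/well. Peptides at 1, 5 and 10 μg/mL for 24 h at 37 °C; three independent incubations, 6 mice per group. IFN-γ in cell-free supernatant by ELISA in triplicate, compared with medium only.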

[9] = Induction of GLP1 release in mouse GLUTag cells at 10 nM after 2 hrs by ELISA relative to basal level
BRIN-BD11 [10] = test: Inhibition of Katp in rat BRIN-BD11 cells assessed as increase in rate of insulin release after 20 mins in presence of 5.6 mM glucose by radioimmunoassay relative to basal level; type: cell-based; method in brief: as §2
BRIN-BD11 [11] = test: Inhibition of Katp in rat BRIN-BD11 cells assessed as increase in insulin release after 20 mins by radioimmunoassay; type: cell-based
[12] = Induction of increase in glucose-induced insulin secretion in rat BRIN-BD11 cells assessed as insulin release per million cells at 10 mM after 20 mins by radioimmunoassay (reference value: 1 +/- 0.03 ng); type: functional; method in brief: as §2
[13] = Induction of increase in glucose-induced insulin secretion in rat BRIN-BD11 cells assessed as insulin release per million cells at 30 mM after 20 mins by radioimmunoassay (reference value: 1 +/- 0.03 ng); type: functional; method in brief: as §2

SMILES | Activity (Mus musculus [1]) | Activity (BRIN-BD11 [2]) | Activity (Rattus norvegicus) | Activity [3] | Activity (BRIN-BD11 [4]) | Activity (Mus musculus [5]) | Activity [6] | also measured
CC[C@H](C)[C@H](NC(=O)[C@@H](N)CCCNC(=N)N)C(=O)N[C@@H](CS)C(=O)N[C@H](C(=O)N[C@@H](C)C(=O)N[C@H](C(=O)N1CCC[C@H]1C(=O)N[C@@H](CC(C)C)C(=O)N1CCC[C@H]1C(=O)N[C@@H](CCSC)C(=O)N[C@@H](CS)C(=O)N[C@@H](CC(C)C)C(=O)O)[C@@H](C)CC)[C@@H](C)O (H-RICTAIPLPMCL-OH) | Non-Toxic | 233% | Non-Toxic | 217.5% | 1 ×10⁻⁷ M | Non-Toxic | 1 ×10⁻⁶ M | 
CC[C@H](C)[C@H](NC(=O)[C@@H](N)CCCNC(=N)N)C(=O)N[C@@H](CS)C(=O)N[C@H](C(=O)N1CCC[C@H]1C(=O)N[C@H](C(=O)N1CCC[C@H]1C(=O)N[C@@H](Cc1ccccc1)C(=O)N1CCC[C@H]1C(=O)N[C@@H](CCSC)C(=O)N[C@@H](CS)C(=O)N[C@@H](Cc1ccc(O)cc1)C(=O)O)[C@@H](C)CC)[C@@H](C)O (H-RICTPIPFPMCY-OH) | Non-Toxic | 395% | Non-Toxic | 159% |  | Non-Toxic |  | Activity (BRIN-BD11 [7]): 1 ×10⁻⁹ M
CC[C@H](C)[C@H](NC(=O)[C@H](CS)NC(=O)[C@@H](NC(=O)[C@@H](N)CCCNC(=N)N)[C@@H](C)O)C(=O)N1CCC[C@H]1C(=O)N[C@H](C(=O)N1CCC[C@H]1C(=O)N[C@@H](CC(C)C)C(=O)N[C@H](C(=O)N[C@@H](CCSC)C(=O)N[C@@H](CS)C(=O)O)C(C)C)[C@@H](C)CC (H-RTCIPIPLVMC-OH) | Non-Toxic | 201% | Non-Toxic | 193% | 1 ×10⁻⁷ M | Non-Toxic | 1 ×10⁻⁷ M | Activity (Mus musculus [8]): Active
CC[C@H](C)[C@H](NC(=O)[C@H](CS)NC(=O)[C@@H](NC(=O)[C@@H](N)CCCNC(=N)N)[C@@H](C)O)C(=O)N1CCC[C@H]1C(=O)N[C@H](C(=O)N1CCC[C@H]1C(=O)N1CCC[C@H]1C(=O)N[C@H](C(=O)N[C@@H](CS)C(=O)N[C@@H](Cc1ccccc1)C(=O)O)C(C)C)[C@@H](C)CC (H-RTCIPIPPVCF-OH) | Non-Toxic | 163% | Non-Toxic |  | 1 ×10⁻⁶ M | Non-Toxic | 1 ×10⁻⁸ M | Activity [9]: 289.3%; Activity (Mus musculus [8]): Active
CC[C@H](C)[C@H](NC(=O)[C@H](C)NC(=O)[C@H](CO)NC(=O)[C@H](CS)NC(=O)[C@@H](NC(=O)[C@@H](N)CCCNC(=N)N)C(C)C)C(=O)N1CCC[C@H]1C(=O)N[C@@H](CC(C)C)C(=O)N1CCC[C@H]1C(=O)N[C@@H](Cc1c[nH]c2ccccc12)C(=O)N[C@@H](CS)C(=O)N[C@@H](Cc1cnc[nH]1)C(=O)O (H-RVCSAIPLPWCH-OH) |  |  |  |  |  |  |  | inhibition (BRIN-BD11 [10]): Dose-dependent effect; inhibition (BRIN-BD11 [11]): Dose-dependent effect
C[C@H](N)C(=O)O [ALANINE] |  |  |  |  |  |  |  | Activity [12]: 3.05 ng
[Cl-].[K+] [POTASSIUM CHLORIDE] |  |  |  |  |  |  |  | Activity [13]: 4.05 ng
